Results reported in ChEMBL document CHEMBL5058577, “EUbOPEN Chemogenomics Library 2 (Multiplex)” (2022).

Tested on: U2OS
Experiment: Multiplex assay against U2OS
Type: toxicity, cell-based
Conditions: human
Method in brief: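 With compound added, live cells were imaged on a CQ1 microscope at 37°C and 5% CO2; staining with Hoechst33342, BioTracker Green Microtubule Cytoskeleton Dye, MitoTracker Red and Annexin V Alexa Fluor 680 had been done at seeding. The CellPathfinder machine-learning gating scheme split cells into Hoechst high-intensity objects or normal cells, normal cells into healthy, pyknosed or fragmented nuclei, and pyknosed cells into mitotic or apoptotic. The tubulin, mitochondrial-mass and membrane-permeability phenotypes are per cents of healthy-nucleus cells.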

[1] = 12 h, 1 µM, compound concentration 1 uM, replicate 1
[2] = 12 h, 1 µM, compound concentration 1 uM, replicate 2
[3] = 12 h, 10 µM, compound concentration 10 uM, replicate 1
[4] = 12 h, 10 µM, compound concentration 10 uM, replicate 2
[5] = 24 h, 1 µM, compound concentration 1 uM, replicate 1
[6] = 24 h, 1 µM, compound concentration 1 uM, replicate 2
[7] = 24 h, 10 µM, compound concentration 10 uM, replicate 1
[8] = 24 h, 10 µM, compound concentration 10 uM, replicate 2
[9] = 48 h, 1 µM, compound concentration 1 uM, replicate 1
[10] = 48 h, 1 µM, compound concentration 1 uM, replicate 2
[11] = 48 h, 10 µM, compound concentration 10 uM, replicate 1
[12] = 48 h, 10 µM, compound concentration 10 uM, replicate 2

In the case of `Cc1cccc(NC(=O)CN2CCC(c3ccccn3)CC2)c1.Cl.Cl`, the “Population Apoptotic (%)” value [1] is reported as 90%, the “Population Fragmented Nuclei (%)” value [1] is reported as 27% and the “Population Healthy Nuclei (%)” value [1] is reported as 67%. The “Population Hoechst High Intensity Objects (%)” value [1] was 1%, the “Population Membrane Permeable-Phenotype (%)” value [1] was 5% and the “Population Mitochondria Different-Phenotype (%)” value [1] was 2%. The “Population Mitotic Cells (%)” value [1] was 9%, the “Population Normal (%)” value [1] was 98% and the “Population Pyknosed Nuclei (%)” value [1] was 5%. For the same compound, the “Population Tubulin-Different-Phenotype (%)” value [1] was 3%, the “Total Cell Count” value [1] was 208 and the “Population Apoptotic (%)” value [2] was 57%. The “Population Fragmented Nuclei (%)” value [2] was 17%, the “Population Healthy Nuclei (%)” value [2] was 76% and the “Population Hoechst High Intensity Objects (%)” value [2] was 0%. The “Population Membrane Permeable-Phenotype (%)” value [2] was 4%, the “Population Mitotic Cells (%)” value [2] was 42% and the “Population Normal (%)” value [2] was 99%. The “Population Pyknosed Nuclei (%)” value [2] was 6%, the “Total Cell Count” value [2] was 111 and the “Population Apoptotic (%)” value [3] was 72%. For the same compound, the “Population Fragmented Nuclei (%)” value [3] was 34%, the “Population Healthy Nuclei (%)” value [3] was 55% and the “Population Hoechst High Intensity Objects (%)” value [3] was 2%. For the same compound, the “Population Membrane Permeable-Phenotype (%)” value [3] was 8%, the “Population Mitochondria Different-Phenotype (%)” value [3] was 6% and the “Population Mitotic Cells (%)” value [3] was 27%. The “Population Normal (%)” value [3] was 97%, the “Population Pyknosed Nuclei (%)” value [3] was 10% and the “Population Tubulin-Different-Phenotype (%)” value [3] was 3%. The “Total Cell Count” value [3] was 216, the “Population Apoptotic (%)” value [4] was 66% and the “Population Fragmented Nuclei (%)” value [4] was 21%. For the same compound, the “Population Healthy Nuclei (%)” value [4] was 70%, the “Population Hoechst High Intensity Objects (%)” value [4] was 1% and the “Population Membrane Permeable-Phenotype (%)” value [4] was 12%. The “Population Mitochondria Different-Phenotype (%)” value [4] was 7%, the “Population Mitotic Cells (%)” value [4] was 33% and the “Population Normal (%)” value [4] was 98%. For the same compound, the “Population Pyknosed Nuclei (%)” value [4] was 8%, the “Population Tubulin-Different-Phenotype (%)” value [4] was 9% and the “Total Cell Count” value [4] was 111. The “Population Apoptotic (%)” value [5] was 76%, the “Population Fragmented Nuclei (%)” value [5] was 22% and the “Population Healthy Nuclei (%)” value [5] was 70%. The “Population Hoechst High Intensity Objects (%)” value [5] was 3%, the “Population Membrane Permeable-Phenotype (%)” value [5] was 5% and the “Population Mitochondria Different-Phenotype (%)” value [5] was 3%. The “Population Mitotic Cells (%)” value [5] was 23%, the “Population Normal (%)” value [5] was 96% and the “Population Pyknosed Nuclei (%)” value [5] was 7%. The “Population Tubulin-Different-Phenotype (%)” value [5] was 3%, the “Total Cell Count” value [5] was 249 and the “Population Apoptotic (%)” value [6] was 73%. For the same compound, the “Population Fragmented Nuclei (%)” value [6] was 21%, the “Population Healthy Nuclei (%)” value [6] was 67% and the “Population Hoechst High Intensity Objects (%)” value [6] was 0%. For the same compound, the “Population Membrane Permeable-Phenotype (%)” value [6] was 7%, the “Population Mitochondria Different-Phenotype (%)” value [6] was 4% and the “Population Mitotic Cells (%)” value [6] was 26%. The “Population Normal (%)” value [6] was 99%, the “Population Pyknosed Nuclei (%)” value [6] was 11% and the “Population Tubulin-Different-Phenotype (%)” value [6] was 5%. The “Total Cell Count” value [6] was 135, the “Population Apoptotic (%)” value [7] was 85% and the “Population Fragmented Nuclei (%)” value [7] was 32%. For the same compound, the “Population Healthy Nuclei (%)” value [7] was 55%, the “Population Hoechst High Intensity Objects (%)” value [7] was 3% and the “Population Membrane Permeable-Phenotype (%)” value [7] was 6%. The “Population Mitochondria Different-Phenotype (%)” value [7] was 3%, the “Population Mitotic Cells (%)” value [7] was 14% and the “Population Normal (%)” value [7] was 96%. The “Population Pyknosed Nuclei (%)” value [7] was 11%, the “Population Tubulin-Different-Phenotype (%)” value [7] was 2% and the “Total Cell Count” value [7] was 243. For the same compound, the “Population Apoptotic (%)” value [8] was 75%, the “Population Fragmented Nuclei (%)” value [8] was 20% and the “Population Healthy Nuclei (%)” value [8] was 73%. For the same compound, the “Population Hoechst High Intensity Objects (%)” value [8] was 2%, the “Population Membrane Permeable-Phenotype (%)” value [8] was 17% and the “Population Mitochondria Different-Phenotype (%)” value [8] was 5%. The “Population Mitotic Cells (%)” value [8] was 25%, the “Population Normal (%)” value [8] was 97% and the “Population Pyknosed Nuclei (%)” value [8] was 6%. For the same compound, the “Population Tubulin-Different-Phenotype (%)” value [8] was 10%, the “Total Cell Count” value [8] was 131 and the “Population Apoptotic (%)” value [9] was 82%. For the same compound, the “Population Fragmented Nuclei (%)” value [9] was 18%, the “Population Healthy Nuclei (%)” value [9] was 72% and the “Population Hoechst High Intensity Objects (%)” value [9] was 2%. For the same compound, the “Population Membrane Permeable-Phenotype (%)” value [9] was 6%, the “Population Mitochondria Different-Phenotype (%)” value [9] was 3% and the “Population Mitotic Cells (%)” value [9] was 17%. The “Population Normal (%)” value [9] was 97%, the “Population Pyknosed Nuclei (%)” value [9] was 8% and the “Population Tubulin-Different-Phenotype (%)” value [9] was 3%. The “Total Cell Count” value [9] was 341, the “Population Apoptotic (%)” value [10] was 94% and the “Population Fragmented Nuclei (%)” value [10] was 17%. For the same compound, the “Population Hoechst High Intensity Objects (%)” value [10] was 3%, the “Population Membrane Permeable-Phenotype (%)” value [10] was 2% and the “Population Mitotic Cells (%)” value [10] was 5%. For the same compound, the “Population Normal (%)” value [10] was 96%, the “Population Pyknosed Nuclei (%)” value [10] was 10% and the “Population Tubulin-Different-Phenotype (%)” value [10] was 2%. The “Total Cell Count” value [10] was 182, the “Population Apoptotic (%)” value [11] was 96% and the “Population Fragmented Nuclei (%)” value [11] was 29%. The “Population Healthy Nuclei (%)” value [11] was 60%, the “Population Hoechst High Intensity Objects (%)” value [11] was 3% and the “Population Membrane Permeable-Phenotype (%)” value [11] was 6%. For the same compound, the “Population Mitochondria Different-Phenotype (%)” value [11] was 6%, the “Population Mitotic Cells (%)” value [11] was 3% and the “Population Normal (%)” value [11] was 96%. For the same compound, the “Population Pyknosed Nuclei (%)” value [11] was 9%, the “Population Tubulin-Different-Phenotype (%)” value [11] was 3% and the “Total Cell Count” value [11] was 303. The “Population Apoptotic (%)” value [12] was 83%, the “Population Fragmented Nuclei (%)” value [12] was 19% and the “Population Healthy Nuclei (%)” value [12] was 74%. For the same compound, the “Population Membrane Permeable-Phenotype (%)” value [12] was 10%, the “Population Mitochondria Different-Phenotype (%)” value [12] was 4% and the “Population Mitotic Cells (%)” value [12] was 16%. For the same compound, the “Population Pyknosed Nuclei (%)” value [12] was 6%, the “Population Tubulin-Different-Phenotype (%)” value [12] was 4% and the “Total Cell Count” value [12] was 198.
